Assay results published in ChEMBL document CHEMBL1157912, “Impact of nature and length of linker incorporated in agonists on toll-like receptor 9-mediated immune responses” (J Med Chem, 2010).

Assays:
[1] = target: T1, Toll-like receptor 9 (Homo sapiens) (UniProt Q9NR96); experiment: Induction of TLR9-mediated immune stimulation in human PBMC assessed as IL6 production at 10 ug/ml after 24 hrs by luminex multiplex assay (RVb = 0.01 ng/ml)
T1 sequence (whole entry): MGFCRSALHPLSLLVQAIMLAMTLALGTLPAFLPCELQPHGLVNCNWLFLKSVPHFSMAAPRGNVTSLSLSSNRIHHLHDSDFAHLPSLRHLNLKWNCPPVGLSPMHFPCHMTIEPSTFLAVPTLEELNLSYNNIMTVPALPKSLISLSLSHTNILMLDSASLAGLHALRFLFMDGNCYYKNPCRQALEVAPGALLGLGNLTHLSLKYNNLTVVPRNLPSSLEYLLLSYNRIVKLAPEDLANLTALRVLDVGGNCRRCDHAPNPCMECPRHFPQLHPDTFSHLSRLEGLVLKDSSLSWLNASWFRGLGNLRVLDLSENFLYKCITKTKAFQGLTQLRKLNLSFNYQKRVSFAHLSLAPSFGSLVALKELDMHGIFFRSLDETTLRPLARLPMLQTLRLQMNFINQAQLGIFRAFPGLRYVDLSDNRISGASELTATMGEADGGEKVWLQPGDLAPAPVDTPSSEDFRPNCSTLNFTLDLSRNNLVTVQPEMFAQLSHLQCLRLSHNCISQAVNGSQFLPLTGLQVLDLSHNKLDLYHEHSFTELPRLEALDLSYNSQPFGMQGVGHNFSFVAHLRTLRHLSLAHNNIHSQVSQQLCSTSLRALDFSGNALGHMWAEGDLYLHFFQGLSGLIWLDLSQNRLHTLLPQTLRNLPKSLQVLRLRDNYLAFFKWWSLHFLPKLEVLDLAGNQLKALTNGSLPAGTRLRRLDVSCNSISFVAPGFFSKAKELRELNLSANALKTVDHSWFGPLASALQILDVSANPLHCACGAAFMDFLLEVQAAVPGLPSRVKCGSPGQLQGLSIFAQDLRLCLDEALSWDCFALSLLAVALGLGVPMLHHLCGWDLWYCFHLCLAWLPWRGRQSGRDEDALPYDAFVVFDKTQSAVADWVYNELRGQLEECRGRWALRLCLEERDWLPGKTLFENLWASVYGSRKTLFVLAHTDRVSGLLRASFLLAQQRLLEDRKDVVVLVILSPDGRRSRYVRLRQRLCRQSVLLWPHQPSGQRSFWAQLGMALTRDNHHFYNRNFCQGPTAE

[2] = target: T1, Toll-like receptor 9 (Homo sapiens); experiment: Induction of TLR9-mediated immune stimulation in human PBMC assessed as MIP1alpha production at 10 ug/ml after 24 hrs by luminex multiplex assay (RVb = 0.01 ng/ml)
[3] = target: T1, Toll-like receptor 9 (Homo sapiens); experiment: Induction of TLR9-mediated immune stimulation in human PBMC assessed as MCP1 production at 10 ug/ml after 24 hrs by luminex multiplex assay (RVb = 0.08 +/- 0.02 ng/ml)
[4] = target: T2, Toll-like receptor 9 (Mus musculus) (UniProt Q9EQU3); experiment: Induction of TLR9-mediated IL6 production in C57BL/6 mouse spleen cells after 24 hrs by ELISA; type: cell-based
T2 sequence (whole entry): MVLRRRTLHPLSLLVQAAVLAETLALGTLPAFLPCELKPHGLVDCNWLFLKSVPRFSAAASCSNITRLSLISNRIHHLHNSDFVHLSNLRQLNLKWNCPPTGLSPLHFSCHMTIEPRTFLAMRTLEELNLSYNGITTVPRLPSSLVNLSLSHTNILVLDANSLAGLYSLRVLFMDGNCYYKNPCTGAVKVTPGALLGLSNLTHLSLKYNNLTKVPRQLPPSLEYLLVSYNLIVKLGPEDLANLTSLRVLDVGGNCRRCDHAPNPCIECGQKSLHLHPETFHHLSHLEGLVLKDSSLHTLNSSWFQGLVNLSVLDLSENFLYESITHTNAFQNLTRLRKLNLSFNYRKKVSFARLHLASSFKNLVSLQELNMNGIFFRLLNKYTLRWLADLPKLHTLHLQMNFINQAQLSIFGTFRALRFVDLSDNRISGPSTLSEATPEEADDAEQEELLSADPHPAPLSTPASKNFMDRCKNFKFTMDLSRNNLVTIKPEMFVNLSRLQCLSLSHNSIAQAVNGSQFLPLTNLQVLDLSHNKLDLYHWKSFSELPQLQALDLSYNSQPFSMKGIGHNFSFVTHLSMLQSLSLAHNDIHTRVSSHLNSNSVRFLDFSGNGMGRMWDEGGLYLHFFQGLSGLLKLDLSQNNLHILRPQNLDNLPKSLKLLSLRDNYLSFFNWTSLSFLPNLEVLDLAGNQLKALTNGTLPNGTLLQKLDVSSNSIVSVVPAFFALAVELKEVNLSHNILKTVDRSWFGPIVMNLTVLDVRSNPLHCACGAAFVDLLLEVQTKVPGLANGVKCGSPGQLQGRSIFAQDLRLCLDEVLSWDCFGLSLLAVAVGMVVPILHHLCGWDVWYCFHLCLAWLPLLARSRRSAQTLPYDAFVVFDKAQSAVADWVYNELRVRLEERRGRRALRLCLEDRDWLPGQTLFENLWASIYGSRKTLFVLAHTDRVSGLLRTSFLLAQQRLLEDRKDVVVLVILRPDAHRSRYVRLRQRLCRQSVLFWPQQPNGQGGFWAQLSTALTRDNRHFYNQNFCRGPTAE
In short: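 C57BL/6 mouse spleen cells were cultured with agonists at 0.1, 0.3, 1, 3 and 10 μg/mL for 24 h. Secreted IL-12 and IL-6 in the supernatants were measured by ELISA. Values are averages of triplicate wells from one representative of at least two independent experiments.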

[5] = target: T1, Toll-like receptor 9 (Homo sapiens); experiment: Induction of TLR9-mediated immune stimulation in human PBMC assessed as IL12 production at 10 ug/ml after 24 hrs by luminex multiplex assay (RVb = 0.00 ng/ml)
[6] = target: T1, Toll-like receptor 9 (Homo sapiens); experiment: Induction of TLR9-mediated immune stimulation in human PBMC assessed as MCP1 production at 2 ug/ml after 24 hrs by luminex multiplex assay (RVb = 0.08 +/- 0.02 ng/ml)
[7] = target: T1, Toll-like receptor 9 (Homo sapiens); experiment: Induction of TLR9-mediated immune stimulation in human PBMC assessed as IP10 production at 2 ug/ml after 24 hrs by luminex multiplex assay (RVb = 0.00 ng/ml)
[8] = target: T1, Toll-like receptor 9 (Homo sapiens); experiment: Induction of TLR9-mediated immune stimulation in human PBMC assessed as IP10 production at 10 ug/ml after 24 hrs by luminex multiplex assay (RVb = 0.00 ng/ml)
[9] = target: T1, Toll-like receptor 9 (Homo sapiens); experiment: Induction of TLR9-mediated immune stimulation in human PBMC assessed as IL1Ralpha production at 2 ug/ml after 24 hrs by luminex multiplex assay (RVb = 0.12 +/- 0.03 ng/ml)
[10] = target: T1, Toll-like receptor 9 (Homo sapiens); experiment: Induction of TLR9-mediated immune stimulation in human PBMC assessed as MIP1beta production at 2 ug/ml after 24 hrs by luminex multiplex assay (RVb = 0.03 +/- 0.02 ng/ml)
[11] = target: T1, Toll-like receptor 9 (Homo sapiens); experiment: Induction of TLR9-mediated immune stimulation in human PBMC assessed as IL1Ralpha production at 10 ug/ml after 24 hrs by luminex multiplex assay (RVb = 0.12 +/- 0.03 ng/ml)

Row | Activity [1] [ng/mL] | Activity [2] [ng/mL] | Activity [3] [ng/mL] | Activity [4] | Activity [5] [ng/mL] | Activity [6] [ng/mL] | Activity [7] [ng/mL] | Activity [8] [ng/mL] | Activity [9] [ng/mL] | Activity [10] [ng/mL] | Activity [11] [ng/mL] | Compound
1 | 0.03 | 0.07 | 0.37 | Dose-dependent effect | 0.05 | 0.2 | 0.01 | 0.02 | 5.47 | 0.07 | 33.8 | Cc1cn([C@H]2C[C@H](OCC(O)COP(=O)(S)O[C@H]3C[C@H](n4cc(C)c(=O)[nH]c4=O)O[C@@H]3COP(=O)(S)O[C@H]3[C@@H](O)[C@H](n4ccc(N)nc4=O)O[C@@H]3COP(=O)(S)O[C@H]3[C@@H](O)[C@H](n4cnc5c(N)ncnc54)O[C@@H]3COP(=O)(S)O[C@H]3[C@@H](O)[C@H](n4cnc5c(N)ncnc54)O[C@@H]3COP(=O)(S)O[C@H]3[C@@H](O)[C@H](n4ccc(N)nc4=O)O[C@@H]3COP(=O)(S)O[C@H]3[C@@H](O)[C@H](n4ccc(N)nc4=O)O[C@@H]3COP(=O)(S)O[C@H]3[C@@H](O)[C@H](n4cnc5c(N)ncnc54)O[C@@H]3COP(=O)(S)O[C@H]3[C@@H](O)[C@H](n4ccc(N)nc4=O)O[C@@H]3COP(=O)(S)O[C@H]3[C@@H](O)[C@H](n4cnc5c(N)ncnc54)O[C@@H]3COP(=O)(S)O[C@H]3[C@@H](O)[C@H](n4ccc(N)nc4=O)O[C@@H]3COP(=O)(S)O[C@H]3[C@@H](O)[C@H](n4cnc5c(N)ncnc54)O[C@@H]3CO)[C@@H](COP(=O)(S)O[C@H]3[C@@H](O)[C@H](n4ccc(N)nc4=O)O[C@@H]3COP(=O)(S)O[C@H]3[C@@H](O)[C@H](n4cnc5c(N)ncnc54)O[C@@H]3COP(=O)(S)O[C@H]3[C@@H](O)[C@H](n4cnc5c(N)ncnc54)O[C@@H]3COP(=O)(S)O[C@H]3[C@@H](O)[C@H](n4ccc(N)nc4=O)O[C@@H]3COP(=O)(S)O[C@H]3[C@@H](O)[C@H](n4ccc(N)nc4=O)O[C@@H]3COP(=O)(S)O[C@H]3[C@@H](O)[C@H](n4cnc5c(N)ncnc54)O[C@@H]3COP(=O)(S)O[C@H]3[C@@H](O)[C@H](n4ccc(N)nc4=O)O[C@@H]3COP(=O)(S)O[C@H]3[C@@H](O)[C@H](n4cnc5c(N)ncnc54)O[C@@H]3COP(=O)(S)O[C@H]3[C@@H](O)[C@H](n4ccc(N)nc4=O)O[C@@H]3COP(=O)(S)O[C@H]3[C@@H](O)[C@H](n4cnc5c(N)ncnc54)O[C@@H]3CO)O2)c(=O)[nH]c1=O (some centres not stated)
2 | 0.58 | 0.27 | 7.13 | Dose-dependent effect | 0.15 | 0.22 | 0.02 | 0.03 | 9.05 | 0.08 | 69.9 | Cc1cn([C@H]2C[C@H](OCCOCCOCCOCCOP(=O)(S)O[C@H]3C[C@H](n4cc(C)c(=O)[nH]c4=O)O[C@@H]3COP(=O)(S)O[C@H]3[C@@H](O)[C@H](n4ccc(N)nc4=O)O[C@@H]3COP(=O)(S)O[C@H]3C[C@H](n4cc(C)c(=O)[nH]c4=O)O[C@@H]3COP(=O)(S)O[C@H]3C[C@H](n4cc(C)c(=O)[nH]c4=O)O[C@@H]3COP(=O)(S)O[C@H]3C[C@H](n4ccc5c(=O)[nH]c(N)nc54)O[C@@H]3COP(=O)(S)O[C@H]3[C@@H](O)[C@H](n4ccc(N)nc4=O)O[C@@H]3COP(=O)(S)O[C@H]3C[C@H](n4cc(C)c(=O)[nH]c4=O)O[C@@H]3COP(=O)(S)O[C@H]3[C@@H](O)[C@H](n4cnc5c(=O)[nH]c(N)nc54)O[C@@H]3COP(=O)(S)O[C@H]3C[C@H](n4cc(C)c(=O)[nH]c4=O)O[C@@H]3COP(=O)(S)O[C@H]3[C@@H](O)[C@H](n4ccc(N)nc4=O)O[C@@H]3COP(=O)(S)O[C@H]3C[C@H](n4cc(C)c(=O)[nH]c4=O)O[C@@H]3CO)[C@@H](COP(=O)(S)O[C@H]3[C@@H](O)[C@H](n4ccc(N)nc4=O)O[C@@H]3COP(=O)(S)O[C@H]3C[C@H](n4cc(C)c(=O)[nH]c4=O)O[C@@H]3COP(=O)(S)O[C@H]3C[C@H](n4cc(C)c(=O)[nH]c4=O)O[C@@H]3COP(=O)(S)O[C@H]3C[C@H](n4ccc5c(=O)[nH]c(N)nc54)O[C@@H]3COP(=O)(S)O[C@H]3[C@@H](O)[C@H](n4ccc(N)nc4=O)O[C@@H]3COP(=O)(S)O[C@H]3C[C@H](n4cc(C)c(=O)[nH]c4=O)O[C@@H]3COP(=O)(S)O[C@H]3[C@@H](O)[C@H](n4cnc5c(=O)[nH]c(N)nc54)O[C@@H]3COP(=O)(S)O[C@H]3C[C@H](n4cc(C)c(=O)[nH]c4=O)O[C@@H]3COP(=O)(S)O[C@H]3[C@@H](O)[C@H](n4ccc(N)nc4=O)O[C@@H]3COP(=O)(S)O[C@H]3C[C@H](n4cc(C)c(=O)[nH]c4=O)O[C@@H]3CO)O2)c(=O)[nH]c1=O (some centres not stated)
